Data from ChEMBL document CHEMBL1152358, “Aminoparthenolides as novel anti-leukemic agents: Discovery of the NF-kappaB inhibitor, DMAPT (LC-1)” (Bioorg Med Chem Lett, 2009).

Legend:
[1] = Antileukemic activity against acute myeloid leukemia cell assessed as cell death at 10 uM; type: functional
How it was run: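 Probe screen: one million donor-derived primary AML cells in serum-free medium were incubated 24 h with or without analog at a single probe concentration. Cells were PBS-washed, then stained with Annexin-V and 7-AAD in HEPES/NaCl/CaCl₂ buffer pH 7.4 for 15 min, dark, ambient temperature. Flow cytometry followed immediately. Annexin V−/7-AAD− cells were scored viable, normalized to untreated specimens.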

[2] = Antileukemic activity against acute myeloid leukemia cell assessed as cell death; type: functional; details: read-out: LD50 (the source's name)
How it was run: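 Primary AML cells from consenting volunteer donors (one million cells) were cultured in serum-free medium. They were exposed for 24 h, with or without analog, in a dose-response series over 2.5–20 range. Cells were PBS-washed, stained with Annexin-V/7-AAD in HEPES pH 7.4 binding buffer for 15 min in the dark at ambient temperature, then run on a flow cytometer. Viability (Annexin V−/7-AAD−) was normalized to untreated controls, and LD₅₀ was calculated from this series.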

[3] = Aqueous solubility of the compound; type: physicochemical; details: buffer

Compound: C#CNC[C@@H]1C(=O)O[C@H]2[C@H]1CC/C(C)=C\CC[C@@]1(C)O[C@@H]21.O=C(O)/C=C/C(=O)O
- Activity [1]: 7%

Compound: C/C1=C/CC[C@@]2(C)O[C@H]2[C@H]2OC(=O)[C@@H](CN(C)C3CCCCC3)[C@@H]2CC1.O=C(O)/C=C/C(=O)O
- CC50 [2]: 15000 nM
- Activity [1]: 0%

Compound: CCN(CC)C[C@@H]1C(=O)O[C@H]2[C@H]1CC/C(C)=C\CC[C@@]1(C)O[C@@H]21.O=C(O)/C=C/C(=O)O
- Activity [1]: 60%

Compound: C/C1=C/CC[C@@]2(C)O[C@H]2[C@H]2OC(=O)[C@@H](CN(C)CCO)[C@@H]2CC1.O=C(O)/C=C/C(=O)O
- CC50 [2]: 1800 nM
- Activity [1]: 86%

Compound: C/C1=C/CC[C@@]2(C)O[C@H]2[C@H]2OC(=O)[C@@H](CN3CCCCCCC3)[C@@H]2CC1.O=C(O)/C=C/C(=O)O
- Activity [1]: 13%

Compound: C/C1=C/CC[C@@]2(C)O[C@H]2[C@H]2OC(=O)[C@@H](CN3CCC(C)CC3)[C@@H]2CC1.O=C(O)/C=C/C(=O)O
- CC50 [2]: 1600 nM
- Activity [1]: 83%

Compound: C/C1=C/CC[C@@]2(C)O[C@H]2[C@H]2OC(=O)[C@@H](CN3CCCCC3)[C@@H]2CC1.O=C(O)/C=C/C(=O)O
- CC50 [2]: 2400 nM
- Activity [1]: 76%

Compound: C/C1=C/CC[C@@]2(C)O[C@H]2[C@H]2OC(=O)[C@@H](CN(C3CCCCC3)C3CCCCC3)[C@@H]2CC1.O=C(O)/C=C/C(=O)O
- Activity [1]: 12%

Compound: C/C1=C/CC[C@@]2(C)O[C@H]2[C@H]2OC(=O)[C@@H](CNC3CC3)[C@@H]2CC1.O=C(O)/C=C/C(=O)O
- Activity [1]: 6%

Compound: C[C@@H]1C(=O)O[C@H]2[C@H]1CCC1(C)OC1CC[C@@]1(C)O[C@@H]21 (some centres not stated)
- Activity [1]: 0%

Compound: C=CCN(CC=C)C[C@@H]1C(=O)O[C@H]2[C@H]1CC/C(C)=C\CC[C@@]1(C)O[C@@H]21.O=C(O)/C=C/C(=O)O
- Activity [1]: 0%

Compound: C=C1C(=O)O[C@H]2[C@H]1CC/C(C=O)=C\CC[C@@]1(C)O[C@@H]21
- Activity [1]: 0%

Compound: CCCN(C)C[C@@H]1C(=O)O[C@H]2[C@H]1CC/C(C)=C\CC[C@@]1(C)O[C@@H]21.O=C(O)/C=C/C(=O)O
- CC50 [2]: 3200 nM
- Activity [1]: 95%

Compound: CCCN(CCC)C[C@@H]1C(=O)O[C@H]2[C@H]1CC/C(C)=C\CC[C@@]1(C)O[C@@H]21.O=C(O)/C=C/C(=O)O
- Activity [1]: 0%

Compound: CCCCCN(C)C[C@@H]1C(=O)O[C@H]2[C@H]1CC/C(C)=C\CC[C@@]1(C)O[C@@H]21.O=C(O)/C=C/C(=O)O
- CC50 [2]: 4600 nM
- Activity [1]: 46%

Compound: C/C1=C/CC[C@@]2(C)O[C@H]2[C@H]2OC(=O)[C@@H](CN(C)C(C)C)[C@@H]2CC1.O=C(O)/C=C/C(=O)O
- Activity [1]: 78%

Compound: CCCCN(C)C[C@@H]1C(=O)O[C@H]2[C@H]1CC/C(C)=C\CC[C@@]1(C)O[C@@H]21.O=C(O)/C=C/C(=O)O
- CC50 [2]: 2800 nM
- Activity [1]: 68%

Compound: C/C1=C/CC[C@@]2(C)O[C@H]2[C@H]2OC(=O)[C@@H](CN3CC3)[C@@H]2CC1.O=C(O)/C=C/C(=O)O
- Activity [1]: 22%

Compound: C/C1=C/CC[C@@]2(C)O[C@H]2[C@H]2OC(=O)[C@@H](CN(C)C)[C@@H]2CC1.O=C(O)/C=C/C(=O)O
- CC50 [2]: 1700 nM
- Activity [1]: 93%

Compound: C/C1=C/CC[C@@]2(C)O[C@H]2[C@H]2OC(=O)[C@@H](CN3CCCC3)[C@@H]2CC1.O=C(O)/C=C/C(=O)O
- CC50 [2]: 2700 nM
- Activity [1]: 82%

Compound: C/C1=C/CC[C@@]2(C)O[C@H]2[C@H]2OC(=O)[C@@H](CNN(C)C)[C@@H]2CC1.O=C(O)/C=C/C(=O)O
- Activity [1]: 0%

Compound: C/C1=C/CC[C@@]2(C)O[C@H]2[C@H]2OC(=O)[C@@H](CN3CCOCC3)[C@@H]2CC1.O=C(O)/C=C/C(=O)O
- CC50 [2]: 14000 nM
- Activity [1]: 20%

Compound: C/C1=C/CC[C@@]2(C)O[C@H]2[C@H]2OC(=O)[C@@H](CN[C@@H]3[C@@H](O)[C@H](O)[C@@H](CO)O[C@H]3O)[C@@H]2CC1.O=C(O)/C=C/C(=O)O
- Activity [1]: 0%

Compound: C=C1C(=O)O[C@@H]2C3O[C@]3(C)CC/C=C(\C)CC[C@@H]12 (some centres not stated)
- CC50 [2]: 1400 nM
- solubility [3]: 0.169 uM/ml
- Activity [1]: 84%

Compound: C/C1=C/CC[C@@]2(C)O[C@H]2[C@H]2OC(=O)[C@@H](CN(C)[C@@H]3[C@@H](O)[C@H](O)[C@@H](CO)O[C@H]3O)[C@@H]2CC1.O=C(O)/C=C/C(=O)O
- Activity [1]: 0%

Compound: C/C1=C/CC[C@@]2(C)O[C@H]2[C@H]2OC(=O)[C@@H](CN(C(C)C)C(C)C)[C@@H]2CC1.O=C(O)/C=C/C(=O)O
- Activity [1]: 20%

Compound: C=C1C(=O)O[C@H]2[C@H]1CC/C(CO)=C\CC[C@@]1(C)O[C@@H]21
- Activity [1]: 0%

Compound: C/C1=C/CC[C@@]2(C)O[C@H]2[C@H]2OC(=O)[C@@H](CNNC(C)(C)C)[C@@H]2CC1.O=C(O)/C=C/C(=O)O
- Activity [1]: 0%

Compound: C/C1=C/CC[C@@]2(C)O[C@H]2[C@H]2OC(=O)[C@@H](CNCCCO)[C@@H]2CC1.O=C(O)/C=C/C(=O)O
- Activity [1]: 0%

Compound: C/C1=C/CC[C@@]2(C)O[C@H]2[C@H]2OC(=O)[C@@H](CNCCN)[C@@H]2CC1.O=C(O)/C=C/C(=O)O
- Activity [1]: 0%

Compound: C/C1=C/CC[C@@]2(C)O[C@H]2[C@H]2OC(=O)[C@@H](CN3CCCCCC3)[C@@H]2CC1.O=C(O)/C=C/C(=O)O
- Activity [1]: 15%

Compound: CCNC[C@@H]1C(=O)O[C@H]2[C@H]1CC/C(C)=C\CC[C@@]1(C)O[C@@H]21.O=C(O)/C=C/C(=O)O
- CC50 [2]: 31000 nM
- Activity [1]: 2%

Compound: C/C1=C/CC[C@@]2(C)O[C@H]2[C@H]2OC(=O)[C@@H](CNCCCN)[C@@H]2CC1.O=C(O)/C=C/C(=O)O
- Activity [1]: 0%

Compound: CCN(C)C[C@@H]1C(=O)O[C@H]2[C@H]1CC/C(C)=C\CC[C@@]1(C)O[C@@H]21.O=C(O)/C=C/C(=O)O
- CC50 [2]: 2500 nM
- Activity [1]: 80%

Compound: C/C1=C/CC[C@@]2(C)O[C@H]2[C@H]2OC(=O)[C@@H](C)[C@@H]2CC1
- Activity [1]: 0%

Compound: CNC[C@@H]1C(=O)O[C@H]2[C@H]1CC/C(C)=C\CC[C@@]1(C)O[C@@H]21.O=C(O)/C=C/C(=O)O
- CC50 [2]: 18000 nM
- Activity [1]: 4%

Compound: C/C1=C/CC[C@@]2(C)O[C@H]2[C@H]2OC(=O)[C@@H](CNCCO)[C@@H]2CC1.O=C(O)/C=C/C(=O)O
- Activity [1]: 0%
